Hits are enriched below; roughly 3.7% of the tested compounds scored in any of these assays.
KCNK9 inh: inhibitors of human KCNK9 two-pore domain potassium channel | Q9NPC2 | HEK293 KCNK9, FluxOR thallium flux fluorescence; stronger effect = lower value | B-score at 10 µM | 310,000 compounds, 1.2% hits | AID 488922;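 active = ratio B-score over 3 SD below the library mean, with starting fluorescence within 5 SD of its mean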;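 note: negative B-score means less thallium flux so channel inhibition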
Target sequence (Q9NPC2 whole entry, looked up, the tested form may be a part): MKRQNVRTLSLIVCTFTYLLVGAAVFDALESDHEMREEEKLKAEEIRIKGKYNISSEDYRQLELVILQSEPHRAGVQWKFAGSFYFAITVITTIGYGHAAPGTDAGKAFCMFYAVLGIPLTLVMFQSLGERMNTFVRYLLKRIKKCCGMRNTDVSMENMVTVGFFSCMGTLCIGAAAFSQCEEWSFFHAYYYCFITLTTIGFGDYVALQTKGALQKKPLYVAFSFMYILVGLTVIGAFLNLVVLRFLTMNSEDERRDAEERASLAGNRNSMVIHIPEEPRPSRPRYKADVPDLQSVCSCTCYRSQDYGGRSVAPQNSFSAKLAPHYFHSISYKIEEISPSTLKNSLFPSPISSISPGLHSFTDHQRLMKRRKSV
KCNK3 inh: human KCNK3 channel inhibition, primary screen; AID 602410; 340,000 compounds, 0.84% hits; O14649; CHO-KCNK3 thallium flux, FluxOR fluorescence; stronger effect = lower value; B-score at 10 µM;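 active = B-score under library mean minus 4 SD, starting fluorescence ratio at most library mean plus 5 SD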;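 note: more negative B-score means stronger inhibition of thallium flux through KCNK3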
hERG protect: compounds protecting human hERG from proarrhythmic drug block | Q12809 | activation (rescue from dofetilide block), less the hit threshold, % at 10 µM | CHO-hERG, FluxOR thallium flux, dofetilide IC70 present | 310,000 compounds, 0.51% hits;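 active = activation above the mean of controls blocked by dofetilide plus 5 SD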;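 note: thallium influx through hERG after potassium depolarization seen as dye fluorescence rise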
KCNQ1 block: blocks the human KCNQ1 potassium channel. CHO-K1 KCNQ1, FluxOR thallium flux fluorescence; stronger effect = higher value. B-score at 10 µM. 310,000 compounds, 1.3% hits. AID 2642;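 active = compounds whose thallium flux B-score, printed positive for inhibition, exceeds three library SD while starting fluorescence stays within three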;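 note: channel opened by potassium depolarization with thallium stimulus after 20 min compound exposure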
KCNQ1 pot: potentiates or activates the human KCNQ1 potassium channel. 310,000 compounds, 0.35% hits. P51787. CHO-K1 KCNQ1, thallium flux FluxOR fluorescence; stronger effect = higher value. B-score at 10 µM;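 active = fluorescence ratio B-score, a plate-corrected score, at least three library SD, with initial intensity B-score within 5 SD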
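Assay system: stable KCNQ1 CHO-K1 line; medium: assay buffer, equal DMSO in all wells; timing: 90 min dye loading and 20 min compound exposure, both at room temperature; technique: kinetic FluxOR thallium fluorescence, 10-s 1-Hz baseline, 110-s post-stimulus read; read-out basis: B score of baseline-normalized fluorescence ratio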
Kir21 block: blocks the mouse Kir2.1 inward-rectifier potassium channel | HEK293-Kir2.1, FluxOR thallium flux fluorescence; stronger effect = lower value | 310,000 compounds, 0.85% hits | AID 1672 | P35561 | B-score at 10 µM;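 active = fluorescence ratio B-score at or below minus 3 SD of library scores, with starting-brightness B-score within 2 SD, cut at about -4.2 in these data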;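 note: channel flux triggered by added potassium and thallium sulfate stimulus; B-score of peak minus minimum fluorescence over baseline after thallium stimulus; more negative B-score means stronger Kir2.1 block with less thallium influx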
* marks the source's active call; other numbers are inactive results; i = inactive; . = no result given.

SMILES	KCNK9 inh	KCNK3 inh	hERG protect	KCNQ1 block	KCNQ1 pot	Kir21 block
O=C(c1sc2ccccc2c1Cl)N1CCN(c2ncccn2)CC1	i	i	-8.2	i	i	1.65
Cc1ccc(/C=N/N(Cc2ccccc2)c2ccccc2)o1	-6.8*	i	-6.8	i	i	-0.48
CNC(=O)NC(=O)COc1ccc2oc3c(c2c1)CCCC3	i	i	-8.8	i	i	2.15
COc1ccc(C(=O)NNC(=O)c2ccc3ccccc3n2)cc1	.	i	.	.	.	.
COc1ccc(CC(=O)Nc2ccccc2N2CCCCC2)cc1OC	i	i	-12.6	i	i	-6.19*
O=C(COc1ccccc1)NCC(=O)N1CCCC(C(F)(F)F)C1 (stereo unspecified)	.	i	.	.	.	.
CC1COc2ccccc2N1S(=O)(=O)c1ccc(Cl)cc1 (stereo unspecified)	i	i	-16.8	i	i	-4.41*
Cn1c(-c2c(N)n(C3CCCC3)c3nc4ccccc4nc23)nc2ccccc21	i	-11.3*	-14.4	i	i	2.85
COc1ccc(-c2n[nH]c(C(F)(F)F)c2-c2cc3ccccc3o2)c(O)c1	i	i	-11.0	8*	i	1.98
Cc1nc2ccccc2c(=O)n1CCCN1CCOCC1	i	i	5.8*	i	i	-0.67
Cc1ccc(O)c(CNc2nc3ccccc3n2C(C)C)c1	i	i	-4.2	i	i	0.42
Cc1ncc(CO)c(/C=N/NC(=S)Nc2ccc(Cl)c(Cl)c2)c1O	i	i	-27.7	11*	i	-1.38
O=C(NCc1ccc(Cl)cc1)[C@@H]1CCCN1S(=O)(=O)c1ccc(Cl)cc1	.	i	.	.	.	.
CN=C1N(C)C[C@@H]2[C@@H]3C(=O)N(C)C(=O)[C@@H]3[C@](Cc3ccccc3)(C(=O)OC)N12	.	i	.	.	.	.
COc1cc2cnc(-c3ccccc3F)cc2cc1OC	.	i	.	.	.	.
CCOC(=O)N1CCN(Cc2nc3cc(NC(=O)CC(C)C)ccc3n2CC)CC1	i	i	-3.6	i	i	0.64
O=C(c1ccccc1)C1Oc2ccccc2C2CC(c3cccs3)=NN12 (stereo unspecified)	i	i	-4.4	i	i	1.03
O=C(Nc1ccc(Br)cc1)c1cc(-c2ccncc2)nc2ccccc12	.	i	.	.	.	.
Cc1[nH]n(-c2ccc(Cl)cc2)c(=O)c1/C=N/c1nnc(-c2ccccc2)s1	i	i	87.5*	i	9*	0.13
CCCN1C2CCCC1CC(NC(=O)c1ccccc1OC)C2 (stereo unspecified)	i	i	-4.8	8*	i	-0.49
CC(C)C(=O)Nc1ccc(C(=O)c2ccccc2)cc1	i	i	-9.8	i	i	0.08
CCCCCn1cnc2sc(-c3ccccc3)cc2c1=O	i	i	-7.9	i	i	-0.12
CN(C)CC(CCC(CN(C)C)C(=O)c1ccccc1)C(=O)c1ccccc1 (stereo unspecified)	i	i	-2.4	i	20*	-1.72
Cc1c(Cl)cccc1Nc1n[nH]c(=S)s1	.	i	.	.	.	.
CC(OC(=O)Cc1c[nH]c2ccccc12)C(=O)Nc1ccccc1[N+](=O)[O-] (stereo unspecified)	i	i	-20.3	i	i	-6.45*
SMILES	KCNK9 inh	KCNK3 inh	hERG protect	KCNQ1 block	KCNQ1 pot	Kir21 block
CN(C)CCCN(C(=O)CCc1ccccc1)c1nc2ccc(F)cc2s1	i	i	-15.7	i	i	-4.87*
CCC[C@@H](CN[C@@H](CNC)C(C)C)NCCCCc1ccccc1	i	i	-5.6	i	i	-2.19
CC1c2ccsc2CCN1S(=O)(=O)c1cccs1 (stereo unspecified)	i	i	-6.8	i	i	-6.25*
Cc1ccccc1NC(=O)CCN1CCCCCC1	i	i	4.8*	i	i	0.54
O=c1c(C=NCCN2CCNCC2)c(-c2ccccc2)[nH]n1-c1ccc([N+](=O)[O-])cc1	i	.	-18.0	i	i	-5.44*
COc1ccc(Nc2nc(N3CCN(S(C)(=O)=O)CC3)nc3ccccc23)c(OC)c1	i	i	-7.4	i	i	0.03
O=[N+]([O-])c1ccc(C2=NN(c3ccccc3)C(c3ccco3)C2)cc1 (stereo unspecified)	i	i	-30.9	8*	i	-12.1
Cc1ccc(C)c(OCCC(=O)OCC(=O)Nc2cc(S(=O)(=O)N3CCCCC3)ccc2C)c1	.	-10.2*	.	.	.	.
c1ccc(C(c2ccccc2)N2CCN(c3nc4ccccc4n4cnnc34)CC2)cc1	i	.	-7.5	6*	i	1.52
CCOc1ccccc1NC(=O)NCc1ccccn1	i	i	-12.0	i	i	-0.74
COc1ccc(NC(=S)NNc2ccc([N+](=O)[O-])cc2S(=O)(=O)Nc2ccc(C)cc2C)cc1	i	i	-24.5	7*	i	-0.53
CC(=O)Nc1ccc(/C=N/N2C(=O)NC(C)(c3ccc(OC(F)F)cc3)C2=O)cc1 (stereo unspecified)	i	i	-10.1	i	34*	0.93
Cc1ccc([N+](=O)[O-])cc1NC(=O)CN(C1CCCCC1)S(=O)(=O)c1ccc(Cl)cc1	-7.66*	i	-7.7	7*	i	-0.78
Cc1cc(C)cc(C(=O)NC(CC(N)=O)c2ccc(NCC3CC3)c([N+](=O)[O-])c2)c1 (stereo unspecified)	i	i	-2.0	i	i	-0.02
CC(=O)c1ccccc1C(=O)N1CCCC(C(=O)c2ccc(C(F)(F)F)cc2)C1 (stereo unspecified)	i	i	-11.6	i	i	1.94
Cc1cccc(C(=O)NC2CCN(CC(=O)NCc3ccccc3F)CC2)c1	i	i	-7.9	i	i	0.51
COc1ccccc1N1CCN(c2ccc3ccccc3n2)CC1	i	i	-4.2	i	i	1.97
OC(CNCC1CCCO1)Cn1c2ccc(Cl)cc2c2cc(Cl)ccc21 (stereo unspecified)	i	i	-31.8	i	i	-5.43*
O=C(CN1CCN(c2cccc(C(F)(F)F)c2)CC1)N(C1CCCC1)C1CCS(=O)(=O)C1 (stereo unspecified)	.	-8.73*	.	.	.	.
CC(C)(C)OC(=O)NCCCCCNC(=O)c1[nH]cnc1C(=O)Nc1ccon1	.	i	.	.	.	.
O=C(Cc1ccccc1)Nc1ccccc1N1CCN(c2ccccc2)CC1	i	-8.74*	-9.6	i	i	-0.12

High-throughput results from PubChem.
